# Measured values pooled from the literature.
SMILES,cell line,read-out,technique,concentration,time,endpoint,value
CNc1ncc2c(/C=C/C(=O)N3CCOCC3)nn(CC3CCCC3)c2n1,OE33,cell growth or viability,resazurin,,5 days,EC50,> 30 µM
CC(C)(C)c1cnc(CSc2cnc(NC(=O)C3CCN(C(=O)COCCOCCSc4cccc5c4C(=O)N(C4CCC(=O)NC4=O)C5=O)CC3)s2)o1 (stereo not shown),HH,cell growth or viability,CCK-8,0.5 µM,,viability,13.5%
O=C(Nc1ccc(Oc2nnc(-c3ccc(Cl)cc3)c3ccccc23)cc1)c1cccc([N+](=O)[O-])c1,HepG2,cell growth or viability,MTT,0.625 µM,,cell death,32.3%
CN(C)C1CCCN(C(=O)/C=C/c2nn(CC3CCCC3)c3ncnc(N)c23)C1 (stereo not shown),OE33,cell growth or viability,resazurin,,5 days,EC50,> 30 µM
O=C(Nc1ccc(Oc2nnc(-c3ccc(Cl)cc3)c3ccccc23)cc1)c1ccccc1,HepG2,cell growth or viability,MTT,0.625 µM,,cell death,87.9%
Nc1ncnc2c1c(/C=C/C(=O)N1CCC(O)CC1)nn2CC1CCCC1,OE33,cell growth or viability,resazurin,,5 days,EC50,> 30 µM
CC(=NNC(=O)c1cccnc1)c1ccc(Nc2nnc(-c3ccc(Cl)cc3)c3ccccc23)cc1,HepG2,cell growth or viability,MTT,1.25 µM,,cell death,88.1%
CC(C)(C)c1cnc(CSc2cnc(NC(=O)C3CCN(CCCCCCCSc4cccc5c4C(=O)N(C4CCC(=O)NC4=O)C5=O)CC3)s2)o1 (stereo not shown),HH,cell growth or viability,CCK-8,0.5 µM,,viability,0%
O=C(Nc1ccc([N+](=O)[O-])cc1)Nc1cccc(C(F)(F)F)c1,LAD2,degranulation,,,,IC50,0.75 µM
CNc1ncc2c(/C=C/C(=O)N3CCC(OC)CC3)nn(Cc3ccccc3C)c2n1,OE33,cell growth or viability,resazurin,,5 days,EC50,7.84 µM
O=C(C=Cc1ccccc1)Nc1ccc(Oc2nnc(-c3ccc(Cl)cc3)c3ccccc23)cc1,HepG2,cell growth or viability,MTT,0.312 µM,24 h,viability,99.6%
CC(=O)c1nn(-c2ccc(C)cc2)/c(=N/N=C(\C)c2ccc(NC(=O)c3ccccc3)cc2)s1,HepG2,cell growth or viability,MTT,1.25 µM,,viability,5.9%
C=CC(=O)NC1CCN(c2ncc3ncnc(Nc4ccc(Oc5ccc6c(c5)ncn6C)c(C)c4)c3n2)CC1,DMS-273,cell growth or viability,,,,EC50,0.338 µM
CC(=O)Nc1ccc(Oc2nnc(-c3ccc(Cl)cc3)c3ccccc23)cc1,HepG2,cell growth or viability,MTT,5 µM,,cell death,93.5%
Nc1ncnc2c1c(/C=C/C(=O)N1CCC(CCO)CC1)nn2CC1CCCC1,OE33,cell growth or viability,resazurin,,5 days,EC50,> 30 µM
CC(C)(C)c1cnc(CSc2cnc(NC(=O)C3CCN(CCCCCCCCSc4cccc5c4CN(C4CCC(=O)NC4=O)C5=O)CC3)s2)o1 (stereo not shown),HH,cell growth or viability,CCK-8,0.5 µM,,viability,0%
CC(=NNC(=O)c1ccncc1)c1ccc(Nc2nnc(-c3ccc(Cl)cc3)c3ccccc23)cc1,HepG2,cell growth or viability,MTT,0.312 µM,,cell death,64.7%
CC(C)(C)c1cnc(CSc2cnc(NC(=O)C3CCN(C(=O)CCCSc4cccc5c4C(=O)N(C4CCC(=O)NC4=O)C5=O)CC3)s2)o1 (stereo not shown),HH,cell growth or viability,CCK-8,0.1 µM,,viability,98%
CCOC(=O)c1nn(-c2cccc(Cl)c2)/c(=N/N=C(\C)c2ccc(NC(=O)c3ccccc3)cc2)s1,HepG2,cell growth or viability,MTT,0.625 µM,,viability,3.18%
Nc1ncnc2c1c(/C=C/C(=O)N1CCCCC1)nn2CC1CCCC1,OE33,cell growth or viability,resazurin,,5 days,EC50,> 30 µM
CC(=NNC(=O)c1ccccc1Cl)c1ccc(Nc2nnc(-c3ccc(Cl)cc3)c3ccccc23)cc1,HepG2,cell growth or viability,MTT,0.312 µM,,cell death,19.8%
CC(C)(C)c1cnc(CSc2cnc(NC(=O)C3CCN(CCCCCCCCSc4cccc5c4C(=O)N(C4CCC(=O)NC4=O)C5=O)CC3)s2)o1 (stereo not shown),HH,cell growth or viability,CCK-8,0.15 µM,,viability,16.5%
